IDE cell inh: cellular human IDE inhibition. P14735. inhibition, % at 5.59 µM. AID 434962. 320,000 compounds, 0.41% hits. HEK cells, FAbetaB cleavage, fluorescence polarization;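 active = percent inhibition above the average of all tested compounds plus 3 SD, set per screening campaign, cut at about 16% in these data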;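 note: IDE supplied by intact live HEK cells; FP after avidin binding of uncleaved biotin substrate so inhibition keeps polarization high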
procasp3 activ: activates human procaspase-3; P42574; recombinant procaspase-3 D3A, Ac-DEVD-pNA absorbance 405 nm; activation, % at 8.5 µM; 330,000 compounds, 0.11% hits; AID 463141;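 active = activation above the mean of all tested compounds plus 3 SD, cut at about 21% in these data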
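Compound: 8.5 µM single point, 0.8% DMSO / Material: Autoprocessing-dead procaspase-3 D3A mutant enzyme / Timing: 1 h preincubation plus 2 h reaction at 25 °C / Medium: Zinc-free HEPES/NaCl buffer with 0.01% Triton X-100 at pH 7.4 / Technique: 405 nm absorbance of p-nitroaniline, reads at 0 and 120 min / Repeats: one well per compound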
PHOSPHO1 inh: inhibitors of human PHOSPHO1 phosphatase; Q8TCT1; recombinant PHOSPHO1, absorbance phosphatase assay; inhibition, % at 13.3 µM; 290,000 compounds, 1.1% hits; in the data active = inhibition above about 60%
Target sequence (Q8TCT1 whole entry, looked up): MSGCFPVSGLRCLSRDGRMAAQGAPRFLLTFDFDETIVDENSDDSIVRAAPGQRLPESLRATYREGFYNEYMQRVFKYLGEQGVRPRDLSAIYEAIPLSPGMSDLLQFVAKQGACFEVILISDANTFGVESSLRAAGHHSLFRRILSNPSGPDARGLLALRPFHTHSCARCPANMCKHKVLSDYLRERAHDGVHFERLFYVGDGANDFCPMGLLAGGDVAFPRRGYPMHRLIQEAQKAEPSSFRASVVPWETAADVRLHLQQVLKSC
UBC13 polyUb: inhibitors of human UBC13 polyubiquitin chain formation; P61088; TR-FRET; inhibition, % at 20 µM; 330,000 compounds, 0.47% hits; in the data active = inhibition above about 45%, passing the limit was not always enough
Target sequence (P61088 whole entry, looked up): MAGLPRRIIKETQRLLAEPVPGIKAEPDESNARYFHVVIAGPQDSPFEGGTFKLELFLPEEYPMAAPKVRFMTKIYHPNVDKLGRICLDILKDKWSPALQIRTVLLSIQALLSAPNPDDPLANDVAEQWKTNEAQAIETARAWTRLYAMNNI
IDE act: IDE (human) activation, cell-based | activation, % at 5.96 µM | HEK cells, FAbeta-B cleavage, fluorescence polarization; 0% vehicle, 100% cell-free pure enzyme wells | P14735 | 340,000 compounds, 0.073% hits;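 active = activation above the mean of all tested compounds plus 3 SD, set per screening campaign, cut at about 17% in these data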
procasp7 counter: activates human procaspase-7, counter-screen for procaspase-3 activators | activation, % at 8.5 µM | 330,000 compounds, 0.093% hits | recombinant procaspase-7, Ac-DEVD-pNA absorbance 405 nm; D23A/D198A/D206A triple mutant, cannot self-cleave; scale: DMSO 0, 5 µM enzyme 100;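 active = percent activation above the screen-wide mean plus 3 SD, cut at about 25% in these data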
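Test system: Procaspase-7 triple mutant (PC-7 D3A). Also added: Ac-DEVD-pNA substrate, 400 µM as added. Schedule: 1 h enzyme–compound preincubation and 2 h substrate reaction, both 25 °C. Signal: p-Nitroaniline absorbance at 405 nm, read at 0 and 120 min. Control set: low DMSO alone, high DMSO plus 5 µM PC-7.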
IDE cell inh cf: cellular human IDE inhibition, confirmation | shares compounds with IDE cell inh | HEK cells, FAbetaB cleavage, fluorescence polarization | inhibition, % at 5.59 µM | 1,200 compounds, 51% hits | AID 435028;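 active = mean inhibition across triplicate wells above the cutoff set by the earlier primary insulin-degrading enzyme screen, cut at about 16% in these data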
HEK293 tox: kills HEK cells in IDE inhibitor counter-screen | HEK293 cytotoxicity, ATP luminescence | 1,200 compounds, 28% hits | inhibition, % at 5.59 µM | shares compounds with IDE cell inh; in the data active = inhibition above about 22%
Numbers stand for hits. Only some compounds are listed: those with a hit (about 1.9% of all), similar ones and a draw of the others.

For Nc1c(C(=O)Nc2nc3ccccc3s2)sc2nc(-c3cccs3)ccc12 the results were IDE cell inh 29, procasp3 activ inactive, PHOSPHO1 inh inactive, UBC13 polyUb inactive, IDE act inactive, procasp7 counter inactive, IDE cell inh cf 37 and HEK293 tox 81.
Screening CCN1C(=O)[C@@H]2Cc3c([nH]c4ccccc34)C(c3ccc(OC)cc3)N2C1=S (stereo partly specified) returned IDE cell inh 41, procasp3 activ inactive, PHOSPHO1 inh inactive, UBC13 polyUb inactive, IDE act inactive, procasp7 counter inactive, IDE cell inh cf 20 and HEK293 tox 61.
For CN(C)CCNC(=O)CCn1nc(-c2ccc(Cl)cc2)ccc1=O the results were IDE cell inh inactive, procasp3 activ inactive, PHOSPHO1 inh inactive, UBC13 polyUb inactive, IDE act inactive and procasp7 counter inactive.
For Fc1ccc2[nH]c3c(NCc4ccccc4)ncnc3c2c1 the results were IDE cell inh 88, procasp3 activ inactive, PHOSPHO1 inh inactive, UBC13 polyUb inactive, IDE act inactive, procasp7 counter inactive, IDE cell inh cf 67 and HEK293 tox 59.
For CC(C)(C)N/N=C/c1c(O)n(-c2ccc(Cl)cn2)c(=O)c2ccccc12 the results were IDE cell inh inactive, procasp3 activ inactive, PHOSPHO1 inh inactive, UBC13 polyUb inactive, IDE act inactive and procasp7 counter inactive.
Screening COc1ccc(C(c2nnnn2C2CCCCC2)N2CCN(c3ccc(OC)cc3)CC2)cc1 (stereo unspecified) returned IDE cell inh inactive, procasp3 activ inactive, PHOSPHO1 inh inactive, UBC13 polyUb inactive, IDE act inactive and procasp7 counter inactive.
For COc1ccc(C)cc1NCc1cc(=O)oc2cc(-c3ccccc3)c(O)cc12 the results were IDE cell inh 20, procasp3 activ inactive, PHOSPHO1 inh inactive, UBC13 polyUb inactive, IDE act inactive, procasp7 counter inactive, IDE cell inh cf inactive and HEK293 tox inactive.
For Cc1cc(C)c(C(=O)CC(=O)c2ccccc2Cl)c(O)c1 the results were IDE cell inh inactive, procasp3 activ inactive, PHOSPHO1 inh inactive, UBC13 polyUb inactive, IDE act inactive and procasp7 counter inactive.
`CCn1c(COc2ccccc2C)nnc1SCC(=O)CC(=O)Nc1ccccc1OC` gave IDE cell inh inactive, procasp3 activ inactive, PHOSPHO1 inh inactive, UBC13 polyUb inactive, IDE act inactive and procasp7 counter inactive.
CCc1cccc(NC(=O)CCCCCC2NC(=O)NC2C)c1 (stereo unspecified) was read as IDE cell inh 22, procasp3 activ inactive, PHOSPHO1 inh inactive, UBC13 polyUb inactive, IDE act inactive, procasp7 counter inactive, IDE cell inh cf inactive and HEK293 tox inactive.
Screening Cc1cccc(C(=O)NCC(=O)OC(C)C(=O)Nc2ccc(Cl)cn2)c1 (stereo unspecified) returned IDE cell inh 16, procasp3 activ inactive, UBC13 polyUb inactive, IDE act inactive, procasp7 counter inactive, IDE cell inh cf inactive and HEK293 tox inactive.
Screening CN(C)c1ccc(C2C=C(c3ccc(Cl)cc3OC(F)F)Nc3ncnn32)cc1 (stereo unspecified) returned IDE cell inh 21, procasp3 activ inactive, PHOSPHO1 inh 67, UBC13 polyUb inactive, IDE act inactive, procasp7 counter inactive, IDE cell inh cf 28 and HEK293 tox 61.
`CC1=NN(c2ccccc2)C(=O)/C1=C/C=C/C=C/N(C)C` gave IDE cell inh 18, procasp3 activ inactive, PHOSPHO1 inh inactive, UBC13 polyUb inactive, IDE act inactive, procasp7 counter inactive, IDE cell inh cf inactive and HEK293 tox 27.
For COc1cccc(NC(=O)COC(=O)/C=C/c2c(C)nn(-c3ccccc3)c2C)c1 the results were IDE cell inh 25, procasp3 activ inactive, UBC13 polyUb inactive, IDE act inactive, procasp7 counter inactive, IDE cell inh cf 21 and HEK293 tox inactive.
Screening COc1ccc(OC)c(CCNC(=O)Cn2nc(C)c3c(C)n(-c4ccc(C)cc4)nc3c2=O)c1 returned IDE cell inh inactive, procasp3 activ inactive, PHOSPHO1 inh inactive, UBC13 polyUb inactive, IDE act inactive and procasp7 counter inactive.
For COc1ccccc1Nc1nn2c(=O)c3ccc(C(=O)N4CCCC(C)C4)cc3nc2s1 (stereo unspecified) the results were IDE cell inh inactive, procasp3 activ inactive, PHOSPHO1 inh inactive, UBC13 polyUb inactive, IDE act inactive and procasp7 counter inactive.
Screening Cc1ccc(S(=O)(=O)N2CCCCC2C(=O)N2CCN(c3ccccc3F)CC2)cc1 (stereo unspecified) returned IDE cell inh inactive, procasp3 activ inactive, PHOSPHO1 inh inactive, UBC13 polyUb inactive, IDE act inactive and procasp7 counter inactive.
For CCOc1ccc(CNC(=O)CS(=O)(=O)Cc2nc(-c3ccc(OC)cc3)oc2C)cc1 the results were IDE cell inh inactive, procasp3 activ inactive, PHOSPHO1 inh inactive, UBC13 polyUb inactive, IDE act inactive and procasp7 counter inactive.
COc1ccc(N2CCN(c3nc4c(c(=O)n(C)c(=O)n4C)n3Cc3ccccc3)CC2)cc1 was read as IDE cell inh 20, procasp3 activ inactive, PHOSPHO1 inh inactive, UBC13 polyUb inactive, IDE act inactive, procasp7 counter inactive, IDE cell inh cf inactive and HEK293 tox inactive.
CS(=O)(=O)c1ccc(N)c(SSc2cc(S(C)(=O)=O)ccc2N)c1 was read as IDE cell inh 30.4, procasp3 activ inactive, UBC13 polyUb inactive, IDE act inactive, procasp7 counter inactive, IDE cell inh cf 26.7 and HEK293 tox inactive.
Screening CC(C)NC(=O)c1ccc2c(c1)N(CC(=O)N1CCCCC1)C(=O)C(C)(C)O2 returned IDE cell inh inactive, procasp3 activ inactive, PHOSPHO1 inh inactive, UBC13 polyUb inactive, IDE act inactive and procasp7 counter inactive.
`O=[N+]([O-])c1ccc(/C=C/C2=NN(c3ccccc3)C(c3ccco3)C2)cc1` (stereo unspecified) gave IDE cell inh 36, procasp3 activ inactive, PHOSPHO1 inh inactive, IDE act inactive, procasp7 counter inactive, IDE cell inh cf 53 and HEK293 tox inactive.
`O=C1CC(NS(=O)(=O)c2ccc([N+](=O)[O-])cc2)CN1c1cccc(F)c1` (stereo unspecified) gave IDE cell inh inactive, procasp3 activ inactive, UBC13 polyUb inactive, IDE act inactive and procasp7 counter inactive.
COc1cccc(NC(=S)N2CCC(NC(=O)c3ccco3)CC2)c1 was read as IDE cell inh inactive, procasp3 activ inactive, PHOSPHO1 inh inactive, UBC13 polyUb inactive, IDE act inactive and procasp7 counter inactive.
Screening O=C(COC(=O)c1n[nH]c(=O)c2ccccc12)NC1CCCCC1 returned IDE cell inh inactive, procasp3 activ inactive, UBC13 polyUb inactive, IDE act inactive and procasp7 counter inactive.
`CC(=O)N/C(=C\c1ccccc1)C(=O)OCC(=O)NC(C)C12CC3CC(CC(C3)C1)C2` (stereo unspecified) gave IDE cell inh 17, procasp3 activ inactive, PHOSPHO1 inh inactive, UBC13 polyUb inactive, IDE act inactive, procasp7 counter inactive, IDE cell inh cf inactive and HEK293 tox inactive.

Screening data from PubChem.
